The values that follow come from ChEMBL document CHEMBL4190252, “Synthesis, antitumor activity and CDK1 inhibiton of new thiazole nortopsentin analogues” (Eur J Med Chem, 2017).

Test [1] deals with MCF7. Briefly: Induction of apoptosis in human MCF7 cells assessed as late apoptotic cells at 5 x 10^-8 M after 72 hrs by Annexin V/propidium iodide double staining-based flow cytometry (reference value: 0%). The class given is functional. The method, boiled down:
(§1)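 MCF-7 cells were grown in RPMI with 10% FBS, 2 mM L-glutamine and antibiotics at 37 °C in 5% CO2. They were seeded at 2.0 x 10^5 cells/cm2 in triplicate, left to adhere overnight, then treated for 72 h; DMSO 0.1% served as vehicle. Trypsinised cells at 2.0 x 10^5/mL were stained with annexin V-FITC and PI for 15 min at room temperature in the dark. At least 1.0 x 10^4 cells were gated into viable, early apoptotic, late apoptotic and necrotic quadrants.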
In general terms: In flow cytometry, cells or beads pass a laser one at a time.

Test [2] deals with MCF7. Briefly: Induction of apoptosis in human MCF7 cells assessed as necrotic cells at 5 x 10^-8 M after 72 hrs by Annexin V/propidium iodide double staining-based flow cytometry (reference value: 0.1%). The class given is functional. The method, boiled down:
as §1

Test [3] concerns MCF7. Briefly: Induction of apoptosis in human MCF7 cells assessed as early apoptotic cells at 5 x 10^-8 M after 72 hrs by Annexin V/propidium iodide double staining-based flow cytometry (reference value: 1%). The class given is functional. The essentials:
as §1

Test [4] deals with Cyclin-dependent kinase 1/cyclin B1 (Homo sapiens, UniProt P06493). Briefly: Inhibition of recombinant human full length His-tagged CDK1/cyclin B expressed in baculovirus expression system after 60 mins in presence of omnia peptide substrate by fluorescence based assay. The essentials: (§2)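 Recombinant human CDK1/cyclin B in kinase buffer with Omnia peptide substrate, ATP and DTT, with inhibitor at 0.1–10 µM. Reactions ran for 60 min at 30 °C, with fluorescence read at ex 360/em 485 nm. Initial velocity came from the RFU-versus-time slope and was plotted against concentration for a dose-response IC50 fit. Values are mean±SD of two determinations.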
Chain of Cyclin-dependent kinase 1/cyclin B1 (P06493 whole entry): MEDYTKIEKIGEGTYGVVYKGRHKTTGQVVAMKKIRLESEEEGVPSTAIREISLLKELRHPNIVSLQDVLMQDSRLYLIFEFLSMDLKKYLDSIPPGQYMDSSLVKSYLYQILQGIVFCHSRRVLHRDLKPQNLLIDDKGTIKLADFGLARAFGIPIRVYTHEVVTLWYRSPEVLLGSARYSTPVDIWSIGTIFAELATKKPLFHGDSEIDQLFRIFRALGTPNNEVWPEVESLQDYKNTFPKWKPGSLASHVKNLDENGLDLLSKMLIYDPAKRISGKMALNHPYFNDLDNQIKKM
Chain of Cyclin-dependent kinase 1/cyclin B1 (P14635 whole entry, further chain): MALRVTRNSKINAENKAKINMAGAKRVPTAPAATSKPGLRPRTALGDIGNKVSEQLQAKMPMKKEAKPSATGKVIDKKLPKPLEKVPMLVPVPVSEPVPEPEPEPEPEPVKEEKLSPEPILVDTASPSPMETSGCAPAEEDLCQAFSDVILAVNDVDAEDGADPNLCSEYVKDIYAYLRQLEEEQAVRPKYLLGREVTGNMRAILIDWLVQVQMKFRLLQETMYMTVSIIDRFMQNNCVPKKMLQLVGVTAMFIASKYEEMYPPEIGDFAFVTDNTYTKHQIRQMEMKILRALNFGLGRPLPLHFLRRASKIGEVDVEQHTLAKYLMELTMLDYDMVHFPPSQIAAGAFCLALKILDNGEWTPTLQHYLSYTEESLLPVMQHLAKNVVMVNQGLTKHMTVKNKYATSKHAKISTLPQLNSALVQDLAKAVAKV

Test [5] deals with MCF7. Briefly: Induction of apoptosis in human MCF7 cells assessed as viable cells at 5 x 10^-8 M after 72 hrs by Annexin V/propidium iodide double staining-based flow cytometry (reference value: 98.9%). The class given is functional. Particulars: MCF7, 72 h, read-out: Activity. The method, boiled down: as §1
Test [6] has as its system MCF7. Briefly: Cell cycle arrest in human MCF7 cells assessed as accumulation at G2/M phase at GI50 concentration after 48 hrs by propidium iodide-staining based flow cytometry. The class given is functional. The essentials:
(§3)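 Cells were trypsinized, washed in cold PBS, and 1 x 10^6 cells stained with 20 µg/ml PI plus 200 µg/ml RNase for 30 min at room temperature in the dark. At least 1x 10^4 cells were analysed by flow cytometry. Mean±SD of three experiments in triplicate.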

Test [7] addresses Cyclin-dependent kinase 1/cyclin B1 (Homo sapiens) (UniProt P06493+P14635). Briefly: Inhibition of recombinant human full length His-tagged CDK1/cyclin B expressed in baculovirus expression system at 0.1 to 10 uM after 60 mins in presence of omnia peptide substrate by fluorescence based assay. The method, boiled down:
as §2

The test system of test [8] is MCF7. Briefly: Cell cycle arrest in human MCF7 cells assessed as accumulation at G0/G1 phase at GI50 concentration after 48 hrs by propidium iodide-staining based flow cytometry (reference value: 63.5%). The class given is functional. The essentials:
as §3

Active and inactive are the calls of the source. No cut-off for these calls is given here.

Chain of Cyclin-dependent kinase 1/cyclin B1 (Homo sapiens) (P06493 whole entry, looked up): as the sequence (P06493 whole entry) above
Chain of Cyclin-dependent kinase 1/cyclin B1 (Homo sapiens) (P14635 whole entry, looked up): as the sequence (P14635 whole entry, further chain) above

A word on the IC50: it is the point on the concentration scale where inhibition reaches its midpoint. As for `COCCn1cc(-c2nc(-c3c[nH]c4ncccc34)cs2)c2cc(OC)ccc21`, the Activity in the test on MCF7 [1] is 0.1%; in the test on MCF7 [2] it was 0%; in the test with MCF7 [3], 54.2%; in the test on MCF7 [6], greater than 50%. For the same molecule, the IC50 in test [4] is 1.14 µM. Moreover, the viability at 0.05 µM in the test with MCF7 [5] is 45.8%.

With `COCCn1cc(-c2csc(-c3c[nH]c4ccc(Br)cc34)n2)c2cccnc21`, the inhibition entry in test [7] was “inactive”. The Activity with MCF7 [8] is 9%.
